The record followed here is ChEMBL document CHEMBL1152513, “Synthesis and characterizations of novel quinoline derivatives having mixed ligand activities at the kappa and mu receptors: Potential therapeutic efficacy against morphine dependence” (Bioorg Med Chem, 2009).

The structures appear in SMILES notation. The source made the active and inactive calls. The calls are words filed in the database; no cut-off is given here.

Experiment [1] deals with Kappa-type opioid receptor (Homo sapiens) (UniProt P41145). Nature of the experiment: Displacement of [3H]dynorphin from human kappa opioid receptor expressed in C6 giloma cells measured total binding per mg of protein at 5 uM. In kind it is cell-based. The method in brief:
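Membranes from C6 glioma cells stably transfected with human KOR (G418 selected), harvested in PBS, homogenized in 50 mM Tris–HCl pH 7.4 and spun at 30,000g. Nonspecific binding defined with 10 µM U50488H. Read by filtration and counting.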
(In general: Loss of bound radioactivity is the signal in a displacement assay; it reports binding, not function.)

For experiment [2], the species on record is Rattus norvegicus. Nature of the experiment: Induction of ERK phosphorylation in rat primary astrocyte at 40 uM after 10 mins. In outline: (§1)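 Primary astrocytes from neocortex of newborn rat pups (<24 h), grown 10 days, then serum-starved 48 h. Treated 10 min at 40 µM; antagonists added 1 h before stimulation. pERK1/2 measured by western blot, 40 µg protein/lane, 10% SDS-PAGE, anti-p-ERK at 1:1000. Mean ± SEM of at least 3 blots, compared with untreated control.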

For experiment [3], the target named is Mu-type opioid receptor (Rattus norvegicus) (UniProt P33535). Nature of the experiment: Displacement of [3H]DAMGO from mu opioid receptor in rat brain measured total binding per mg of protein at 5 uM. In kind it is tissue-based.
Mu-type opioid receptor (Rattus norvegicus), sequence (P33535 whole entry): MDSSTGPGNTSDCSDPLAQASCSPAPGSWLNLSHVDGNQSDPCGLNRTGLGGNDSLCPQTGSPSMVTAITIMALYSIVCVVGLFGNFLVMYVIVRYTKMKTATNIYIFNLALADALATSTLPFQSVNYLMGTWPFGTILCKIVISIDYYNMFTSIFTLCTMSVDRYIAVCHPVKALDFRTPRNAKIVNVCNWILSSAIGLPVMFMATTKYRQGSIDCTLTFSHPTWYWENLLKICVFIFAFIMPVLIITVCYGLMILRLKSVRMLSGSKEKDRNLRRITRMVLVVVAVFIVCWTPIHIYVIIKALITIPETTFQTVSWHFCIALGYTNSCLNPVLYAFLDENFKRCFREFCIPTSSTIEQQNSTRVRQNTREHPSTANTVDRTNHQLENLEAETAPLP
The test system of experiment [4] is Mus musculus. Nature of the experiment: Inhibition of naloxone-induced weight loss in mouse at 20 mg/kg, iv for 6 days. In kind it is functional, organism-based. Further details: dose 20 mg/kg.
In experiment [5] the test system is Mus musculus. Nature of the experiment: Inhibition of naloxone-induced stereotype jumping in morphine treated mouse at 20 mg/kg, iv for 6 days. In kind it is functional, organism-based. Further details: dose 20 mg/kg.
For experiment [6], the species on record is Rattus norvegicus. The experiment in a line: Induction of ERK phosphorylation in rat primary astrocyte at 40 uM after 10 mins in presence of naloxone. In outline:
as §1

Kappa-type opioid receptor (Homo sapiens), sequence (P41145 whole entry): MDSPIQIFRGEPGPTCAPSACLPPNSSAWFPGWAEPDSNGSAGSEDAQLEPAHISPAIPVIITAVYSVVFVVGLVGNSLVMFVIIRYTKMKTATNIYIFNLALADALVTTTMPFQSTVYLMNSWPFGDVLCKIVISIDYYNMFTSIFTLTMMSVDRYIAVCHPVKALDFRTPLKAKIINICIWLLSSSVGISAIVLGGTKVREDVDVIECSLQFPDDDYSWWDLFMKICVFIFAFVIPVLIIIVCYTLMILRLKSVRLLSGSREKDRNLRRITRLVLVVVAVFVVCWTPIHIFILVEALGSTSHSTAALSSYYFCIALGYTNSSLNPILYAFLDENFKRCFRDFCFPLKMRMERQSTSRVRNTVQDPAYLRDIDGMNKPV

Take `COc1ccc(NC(=O)CNc2cc(C)nc3ccccc23)cc1`: the Activity in experiment [1] came out at 44%; in experiment [3], 27%. In addition, the outcome in the experiment filed under Rattus norvegicus [2] was Active.

As to `Cc1ccc(NC(=O)CCNc2cc(C)nc3ccccc23)cc1`, the Activity in experiment [1] amounted to 56%; in experiment [3] it was 23%. In addition, the outcome in the experiment listed under Rattus norvegicus [2] was Active.

In the case of `Cc1cc(NC(=O)C(Cl)Cl)c2ccccc2n1`, the figures for the Activity in experiment [1] and in experiment [3] were 77% and 106%, respectively. Further, the outcome in the experiment listed under Rattus norvegicus [2] was Active.

In the case of `Cc1ccc(C(=O)Nc2cc(C)nc3ccccc23)cc1`, the outcome in the experiment with Mus musculus [4], in the experiment with Mus musculus [5] and in the experiment filed under Rattus norvegicus [2] was Active. The figures for the Activity in experiment [1] and in experiment [3] were 58% and 62%, respectively.

Take `Cc1cc(N(CC(=O)NC2CCCCC2)CC(=O)NC2CCCCC2)c2ccccc2n1`: the values for the Activity in experiment [1] and in experiment [3] were 114% and 53%, respectively. In the experiment listed under Rattus norvegicus [2], the outcome was Active.

The compound `C[C@@H](NC(=O)[C@@H](N)Cc1ccc(O)cc1)C(=O)NCC(=O)N(C)[C@@H](Cc1ccccc1)C(=O)NCCO` gave an Activity in experiment [3] of 76%.

`Cc1ccc(NC(=O)CNc2cc(C)nc3ccccc23)cc1`: the values for the Activity in experiment [1] and in experiment [3] were 90% and 47%, respectively. The outcome in the experiment with Mus musculus [5] and in the experiment filed under Rattus norvegicus [2] was Active.

`Cc1cc(NCC(=O)Nc2cc(Cl)ccc2Cl)c2ccccc2n1`: the Activity worked out at 74% in experiment [1] and 66% in experiment [3]. The result in the experiment listed under Rattus norvegicus [2] was Active.

With `Cc1cc(NCC(=O)Nc2ccccc2Cl)c2ccccc2n1`, the Activity in experiment [1] and in experiment [3] was 52% each time. Besides, the result in the experiment on Mus musculus [5] and in the experiment filed under Rattus norvegicus [2] was Active.

Turning to `Cc1cc(NCC(=O)Nc2ccccc2)c2ccccc2n1`, the results for the Activity in experiment [1] and in experiment [3] were 38% and 30%, respectively. Moreover, the outcome in the experiment on Mus musculus [5] and in the experiment filed under Rattus norvegicus [2] was Active. The outcome in the experiment filed under Rattus norvegicus [6] was inactive.

On to `Cc1cc(N)c2ccccc2n1`, for which the results for the Activity in experiment [1] and in experiment [3] were 71% and 95%, respectively. In addition, the outcome in the experiment filed under Rattus norvegicus [2] was Active.

Turning to `O=C(CCCl)Nc1ccccc1`, the outcome in the experiment with Mus musculus [4] and in the experiment filed under Rattus norvegicus [2] was Active. For the same compound, the Activity in experiment [1] is 59%; in experiment [3] it was 61%.
